Laboratory results taken from ChEMBL document CHEMBL4038305, “Benzoxaborole Antimalarial Agents. Part 5. Lead Optimization of Novel Amide Pyrazinyloxy Benzoxaboroles and Identification of a Preclinical Candidate” (J Med Chem, 2017).

How the values were obtained:
[1] = system: Plasmodium berghei; assay: Antimalarial activity against Plasmodium berghei infected in Swiss Webster mouse assessed as mouse survival rate at 200 mg/kg administered once daily via oral gavage for 4 consecutive days beginning 1 hr after infection measured on day 6 post infection relative to control; type: functional
Summary of the method: (§1)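 P. berghei-infected erythrocytes taken from a previously infected mouse were injected intraperitoneally. Oral dosing, once daily for 4 consecutive days, began 1 h after infection, in polyethylene glycol 300/propylene glycol/water (55/25/20 by weight). Chloroquine at 30 mg/kg was the positive control, with a vehicle-only group. Percent survival was recorded daily from day 4 to day 20.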

[2] = system: Plasmodium berghei; assay: Antimalarial activity against Plasmodium berghei infected in Swiss Webster mouse assessed as mouse survival rate at 1 mg/kg administered once daily via oral gavage for 4 consecutive days beginning 1 hr after infection measured on day 4 post infection relative to control; type: functional
Summary of the method: (§2)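 Mice given an intraperitoneal injection of P. berghei-infected erythrocytes taken from a previously infected animal. Oral dosing once daily for 4 consecutive days, starting 1 h after infection. Vehicle: polyethylene glycol 300/propylene glycol/water (weight ratio 55/25/20). Percent survival recorded daily from day 4 to day 20. Chloroquine 30 mg/kg and vehicle-only groups served as controls.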

[3] = system: Plasmodium berghei; assay: Antimalarial activity against Plasmodium berghei infected in Swiss Webster mouse assessed as mouse survival rate at 3 mg/kg administered once daily via oral gavage for 4 consecutive days beginning 1 hr after infection measured on day 5 post infection relative to control; type: functional; summary of the method: as §1
[4] = system: Plasmodium berghei; assay: Antimalarial activity against Plasmodium berghei infected in Swiss Webster mouse assessed as mouse survival rate at 200 mg/kg administered once daily via oral gavage for 4 consecutive days beginning 1 hr after infection measured on day 11 post infection relative to control; type: functional; summary of the method: as §1
[5] = system: Plasmodium berghei; assay: Antimalarial activity against Plasmodium berghei infected in Swiss Webster mouse assessed as mouse survival rate at 3 mg/kg administered once daily via oral gavage for 4 consecutive days beginning 1 hr after infection measured on day 6 post infection relative to control; type: functional; summary of the method: as §1
[6] = system: Plasmodium berghei; assay: Antimalarial activity against Plasmodium berghei infected in Swiss Webster mouse assessed as mouse survival rate at 100 mg/kg administered once daily via oral gavage for 4 consecutive days beginning 1 hr after infection measured on day 5 post infection relative to control; type: functional; summary of the method: as §2
[7] = system: Plasmodium berghei; assay: Antimalarial activity against Plasmodium berghei infected in Swiss Webster mouse assessed as mouse survival rate at 33 mg/kg administered once daily via oral gavage for 4 consecutive days beginning 1 hr after infection measured on day 5 post infection relative to control; type: functional; summary of the method: as §1
[8] = system: Plasmodium berghei; assay: Antimalarial activity against Plasmodium berghei infected in Swiss Webster mouse assessed as mouse survival rate at 1 mg/kg administered once daily via oral gavage for 4 consecutive days beginning 1 hr after infection measured on day 6 post infection relative to control; type: functional; summary of the method: as §2
[9] = system: Plasmodium berghei; assay: Antimalarial activity against Plasmodium berghei infected in Swiss Webster mouse assessed as mouse survival rate at 1 mg/kg administered once daily via oral gavage for 4 consecutive days beginning 1 hr after infection measured on day 5 post infection relative to control; type: functional; summary of the method: as §2
[10] = system: Plasmodium berghei; assay: Antimalarial activity against Plasmodium berghei infected in Swiss Webster mouse assessed as mouse survival rate at 11 mg/kg administered once daily via oral gavage for 4 consecutive days beginning 1 hr after infection measured on day 6 post infection relative to control; type: functional; summary of the method: as §1
[11] = system: Plasmodium falciparum; assay: Antimalarial activity against chloroquine-sensitive Plasmodium falciparum 3D7 infected in human erythrocytes assessed as reduction in [3H]-hypoxanthine incorporation preincubated for 24 hrs followed by [3H]-hypoxanthine addition measured after 24 hrs by scintillation counting method; type: functional, cell-based
Summary of the method: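 P. falciparum 3D7 cultures were exposed to the compound for 48 h, with atovaquone as the reference control. IC50 was taken from three replicates.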

[12] = system: Plasmodium berghei; assay: Antimalarial activity against Plasmodium berghei infected in Swiss Webster mouse assessed as mouse survival rate at 3.7 mg/kg administered once daily via oral gavage for 4 consecutive days beginning 1 hr after infection measured on day 5 post infection relative to control; type: functional; summary of the method: as §1
[13] = system: Plasmodium berghei; assay: Antimalarial activity against Plasmodium berghei infected in Swiss Webster mouse assessed as mouse survival rate at 200 mg/kg administered once daily via oral gavage for 4 consecutive days beginning 1 hr after infection measured on day 5 post infection relative to control; type: functional; summary of the method: as §1
[14] = system: Plasmodium berghei; assay: Antimalarial activity against Plasmodium berghei infected in Swiss Webster mouse assessed as mouse survival rate at 100 mg/kg administered once daily via oral gavage for 4 consecutive days beginning 1 hr after infection measured on day 8 post infection relative to control; type: functional; summary of the method: as §2
[15] = system: Plasmodium berghei; assay: Antimalarial activity against Plasmodium berghei infected in Swiss Webster mouse assessed as mouse survival rate at 100 mg/kg administered once daily via oral gavage for 4 consecutive days beginning 1 hr after infection measured on day 9 post infection relative to control; type: functional; summary of the method: as §2
[16] = system: Plasmodium berghei; assay: Antimalarial activity against Plasmodium berghei infected in Swiss Webster mouse assessed as mouse survival rate at 33 mg/kg administered once daily via oral gavage for 4 consecutive days beginning 1 hr after infection measured on day 4 post infection relative to control; type: functional; summary of the method: as §1
[17] = system: Plasmodium berghei; assay: Antimalarial activity against Plasmodium berghei infected in Swiss Webster mouse assessed as mouse survival rate at 1 mg/kg administered once daily via oral gavage for 4 consecutive days beginning 1 hr after infection measured on day 7 post infection relative to control; type: functional; summary of the method: as §2
[18] = system: Plasmodium berghei; assay: Antimalarial activity against Plasmodium berghei infected in Swiss Webster mouse assessed as mouse survival rate at 100 mg/kg administered once daily via oral gavage for 4 consecutive days beginning 1 hr after infection measured on day 7 post infection relative to control; type: functional; summary of the method: as §2
[19] = system: Plasmodium berghei; assay: Antimalarial activity against Plasmodium berghei infected in Swiss Webster mouse assessed as mouse survival rate at 200 mg/kg administered once daily via oral gavage for 4 consecutive days beginning 1 hr after infection measured on day 4 post infection relative to control; type: functional; summary of the method: as §1
[20] = system: Plasmodium berghei; assay: Antimalarial activity against Plasmodium berghei infected in Swiss Webster mouse assessed as mouse survival rate at 200 mg/kg administered once daily via oral gavage for 4 consecutive days beginning 1 hr after infection measured on day 8 post infection relative to control; type: functional; summary of the method: as §1
[21] = system: Plasmodium berghei; assay: Antimalarial activity against Plasmodium berghei infected in Swiss Webster mouse assessed as mouse survival rate at 200 mg/kg administered once daily via oral gavage for 4 consecutive days beginning 1 hr after infection measured on day 7 post infection relative to control; type: functional; summary of the method: as §1
[22] = system: Plasmodium berghei; assay: Antimalarial activity against Plasmodium berghei infected in Swiss Webster mouse assessed as mouse survival rate at 11 mg/kg administered once daily via oral gavage for 4 consecutive days beginning 1 hr after infection measured on day 7 post infection relative to control; type: functional; summary of the method: as §1
[23] = system: Plasmodium berghei; assay: Antimalarial activity against Plasmodium berghei infected in Swiss Webster mouse assessed as mouse survival rate at 33 mg/kg administered once daily via oral gavage for 4 consecutive days beginning 1 hr after infection measured on day 6 post infection relative to control; type: functional; summary of the method: as §1
[24] = system: Plasmodium berghei; assay: Antimalarial activity against Plasmodium berghei infected in Swiss Webster mouse assessed as mouse survival rate at 3 mg/kg administered once daily via oral gavage for 4 consecutive days beginning 1 hr after infection measured on day 4 post infection relative to control; type: functional; summary of the method: as §1
[25] = system: Plasmodium falciparum; assay: Antimalarial activity against chloroquine-resistant Plasmodium falciparum W2 infected in human erythrocytes after 48 hrs by YOYO-1 dye based flow cytometric analysis; type: functional, cell-based; conditions: W2, 48 h
Summary of the method: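 P. falciparum W2 cultures were exposed to the compound for 48 h, with artemisinin and chloroquine as reference controls. IC50 was taken from two independent replicates.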

[26] = system: Plasmodium berghei; assay: Antimalarial activity against Plasmodium berghei infected in Swiss Webster mouse assessed as mouse survival rate at 200 mg/kg administered once daily via oral gavage for 4 consecutive days beginning 1 hr after infection measured on day 9 post infection relative to control; type: functional; summary of the method: as §1
[27] = system: Plasmodium berghei; assay: Antimalarial activity against Plasmodium berghei infected in Swiss Webster mouse assessed as mouse survival rate at 100 mg/kg administered once daily via oral gavage for 4 consecutive days beginning 1 hr after infection measured on day 4 post infection relative to control; type: functional; summary of the method: as §2
[28] = system: Plasmodium berghei; assay: Antimalarial activity against Plasmodium berghei infected in Swiss Webster mouse assessed as mouse survival rate at 100 mg/kg administered once daily via oral gavage for 4 consecutive days beginning 1 hr after infection measured on day 6 post infection relative to control; type: functional; summary of the method: as §2
[29] = system: Plasmodium berghei; assay: Antimalarial activity against Plasmodium berghei infected in Swiss Webster mouse assessed as mouse survival rate at 3 mg/kg administered once daily via oral gavage for 4 consecutive days beginning 1 hr after infection measured on day 7 post infection relative to control; type: functional; summary of the method: as §1
[30] = system: Plasmodium berghei; assay: Antimalarial activity against Plasmodium berghei infected in Swiss Webster mouse assessed as mouse survival rate administered once daily via oral gavage for 4 consecutive days beginning 1 hr after infection measured on day 4 post infection; type: functional; summary of the method: as §2
[31] = system: Plasmodium berghei; assay: Antimalarial activity against Plasmodium berghei infected in Swiss Webster mouse assessed as mouse survival rate at 33 mg/kg administered once daily via oral gavage for 4 consecutive days beginning 1 hr after infection measured on day 7 post infection relative to control; type: functional; summary of the method: as §1
[32] = system: Plasmodium berghei; assay: Antimalarial activity against Plasmodium berghei infected in Swiss Webster mouse assessed as mouse survival rate at 11 mg/kg administered once daily via oral gavage for 4 consecutive days beginning 1 hr after infection measured on day 4 post infection relative to control; type: functional; summary of the method: as §1
[33] = system: Plasmodium berghei; assay: Antimalarial activity against Plasmodium berghei infected in Swiss Webster mouse assessed as mouse survival rate at 200 mg/kg administered once daily via oral gavage for 4 consecutive days beginning 1 hr after infection measured on day 10 post infection relative to control; type: functional; summary of the method: as §1

CC[C@H](CO)NC(=O)c1cnc(Oc2ccc3c(c2C)B(O)OC3)cn1
survival at 200 mg/kg [1]: 100%
survival at 1 mg/kg [2]: 100%
survival at 3 mg/kg [3]: 100%
survival at 200 mg/kg [4]: 0%
survival at 3 mg/kg [5]: 100%
survival at 100 mg/kg [6]: 100%
survival at 33 mg/kg [7]: 100%
survival at 1 mg/kg [8]: 100%
survival at 1 mg/kg [9]: 100%
survival at 11 mg/kg [10]: 100%
IC50 [11]: 403 nM
survival at 3.7 mg/kg [12]: 100%
survival at 200 mg/kg [13]: 100%
survival at 100 mg/kg [14]: 80%
survival at 100 mg/kg [15]: 0%
survival at 33 mg/kg [16]: 100%
survival at 1 mg/kg [17]: 0%
survival at 100 mg/kg [18]: 100%
survival at 200 mg/kg [19]: 100%
survival at 200 mg/kg [20]: 100%
survival at 200 mg/kg [21]: 100%
survival at 11 mg/kg [22]: 0%
survival at 33 mg/kg [23]: 100%
survival at 3 mg/kg [24]: 100%
IC50 [25]: 136 nM
survival at 200 mg/kg [26]: 60%
survival at 100 mg/kg [27]: 100%
survival at 100 mg/kg [28]: 100%
survival at 3 mg/kg [29]: 0%
ED90 [30]: 43.3 mg/kg
survival at 33 mg/kg [31]: 0%
survival at 11 mg/kg [32]: 100%
survival at 200 mg/kg [33]: 20%
